Assay results reported in ChEMBL document CHEMBL3124822, “Discovery of a rapidly metabolized, long-acting β(2) adrenergic receptor agonist with a short onset time incorporating a sulfone group suitable for once-daily dosing” (J Med Chem, 2014).

Tests used:
[1] = Plasma protein binding in guinea pig; type: ADME, cell-free, Cavia porcellus; conditions: read-out: PPB (converted)
[2] = Plasma clearance in beagle dog at 0.05 mg/kg, iv up to 8 hrs by LC-MS/MS analysis; type: ADME, organism-based, Canis lupus familiaris; set-up: dose 0.05 mg/kg, route intravenous
How it was run: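 Beagle dogs dosed 0.05 mg/kg intravenously; plasma collected at various time points up to 8 h postdose.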

[3] = biological target: T1, 5-hydroxytryptamine receptor 1A (Homo sapiens, UniProt P08908); test: Binding affinity to human 5HT1A receptor
T1 sequence (P08908 whole entry): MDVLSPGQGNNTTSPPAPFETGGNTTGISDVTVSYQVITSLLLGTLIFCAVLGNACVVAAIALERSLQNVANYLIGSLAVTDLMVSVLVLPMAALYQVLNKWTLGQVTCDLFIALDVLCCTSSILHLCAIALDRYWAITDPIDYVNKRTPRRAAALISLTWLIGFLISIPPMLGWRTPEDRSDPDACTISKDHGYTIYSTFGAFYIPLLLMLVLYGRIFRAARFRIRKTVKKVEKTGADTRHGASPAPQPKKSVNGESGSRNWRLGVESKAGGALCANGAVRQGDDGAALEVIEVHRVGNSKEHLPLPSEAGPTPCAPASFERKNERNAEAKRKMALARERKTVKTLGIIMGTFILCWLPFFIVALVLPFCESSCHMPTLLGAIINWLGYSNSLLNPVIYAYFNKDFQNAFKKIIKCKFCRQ

Hepatocyte [4] = test: Drug metabolism in human hepatocytes assessed as metabolite M13 formation at 12.5 uM after 2 hrs by LC-MS/MS analysis; type: ADME, cell-based
How it was run: (§1)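 Human hepatocytes incubated with substrate at 12.5 μM for 2 h. Products characterized by LC–MS/MS on a C18 column, 5–95% acetonitrile gradient in water with 0.1% formic acid over 8 min. Metabolites numbered by elution order. Abundance is semiquantitative from peak heights (low/medium/high), assuming equal analyte response.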

Salmonella typhimurium = test: Genotoxicity in Salmonella typhimurium by Ames assay; type: toxicity, organism-based; conditions: salmonella enterica subsp. enterica serovar typhimurium
How it was run: (§2)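 Acetate and 4-biphenylsulfonate salts screened in Ames and mouse lymphoma L5178Y assays, with and without a rat liver metabolic activation system.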

Hepatocyte [5] = test: Drug metabolism in human hepatocytes assessed as metabolite M2 formation at 12.5 uM after 2 hrs by LC-MS/MS analysis; type: ADME, cell-based; how it was run: as §1
[6] = biological target: Beta-1 adrenergic receptor (Homo sapiens, UniProt P08588); test: Agonist activity at human beta1 adrenoceptor transfected in CHO cells assessed as cyclic AMP accumulation after 45 mins by fluorescence polarization assay; type: cell-based
Chain of Beta-1 adrenergic receptor (P08588 whole entry): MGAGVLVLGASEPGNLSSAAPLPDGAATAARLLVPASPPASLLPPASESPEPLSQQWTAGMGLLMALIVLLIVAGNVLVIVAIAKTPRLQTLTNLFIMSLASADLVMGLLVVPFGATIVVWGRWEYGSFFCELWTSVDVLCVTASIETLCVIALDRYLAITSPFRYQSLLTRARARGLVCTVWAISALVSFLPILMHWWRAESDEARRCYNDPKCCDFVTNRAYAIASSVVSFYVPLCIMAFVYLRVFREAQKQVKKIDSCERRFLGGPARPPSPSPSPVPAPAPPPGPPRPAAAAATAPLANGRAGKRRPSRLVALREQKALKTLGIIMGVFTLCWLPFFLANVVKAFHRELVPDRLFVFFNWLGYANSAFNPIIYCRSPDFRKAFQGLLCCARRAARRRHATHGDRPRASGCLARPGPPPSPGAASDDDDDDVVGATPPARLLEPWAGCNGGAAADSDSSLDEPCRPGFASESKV

[7] = Ratio of drug uptake from blood to plasma in rat; type: ADME
How it was run: (§3)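 In vitro partitioning of the compound into the cellular fraction of rat, dog and human blood, reported as the blood:plasma ratio.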

[8] = Plasma protein binding in dog; type: ADME, cell-free, Canis lupus familiaris; conditions: read-out: PPB (converted)
[9] = Half life in Han Wistar rat at 0.25 mg/kg, iv up to 7 hrs by LC-MS/MS analysis; type: ADME, organism-based; set-up: dose 0.25 mg/kg, route intravenous; conditions: in vivo
How it was run: (§4)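 Han Wistar rats dosed 0.25 mg/kg intravenously; plasma sampled at various times up to 7 h postdose. Clearance expressed as percentage of liver blood flow.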

Hepatocyte [10] = test: Drug metabolism in human hepatocytes assessed as metabolite M10 formation at 12.5 uM after 2 hrs by LC-MS/MS analysis; type: ADME, cell-based; how it was run: as §1
Cavia porcellus [11] = test: Bronchodilatory activity in guinea pig assessed as duration of action of inhibition of histamine-induced bronchoconstriction at EC90 administered via nebulization 2 mins prior to histamine challenge; type: functional
How it was run: (§5)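 Conscious guinea pigs, n = 24 per group, given test agonist as a nebulized solution in dimethylacetamide–saline vehicle (2 min nebulization) before histamine (10 mM, nebulized 1.3 min) in a whole-body plethysmograph. PenH recorded for 15 min as index of airway obstruction. Dose expressed as nebulizer concentration; duration taken as time to 50% recovery.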

[12] = Drug metabolism in human hepatocytes at 1 uM after 2 hrs by LC-MS/MS analysis; type: ADME, cell-based, Hepatocyte; conditions: read-out: Drug metabolism
How it was run: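 Human hepatocytes incubated with substrate at 1 μM for 2 h; percentage turnover of parent determined.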

L5178Y = test: Genotoxicity against mouse L5178Y cells in presence of rat liver metabolic activation system; type: toxicity, cell-based; how it was run: as §2
[13] = Plasma protein binding in rat; type: ADME, cell-free; conditions: read-out: PPB (converted)
Hepatocyte [14] = test: Drug metabolism in human hepatocytes assessed as metabolite M7 formation at 12.5 uM after 2 hrs by LC-MS/MS analysis; type: ADME, cell-based; how it was run: as §1
[15] = biological target: Beta-3 adrenergic receptor (Homo sapiens, UniProt P13945); test: Agonist activity at human beta3 adrenoceptor transfected in CHO cells assessed as cyclic AMP accumulation after 45 mins by fluorescence polarization assay; type: cell-based
Chain of Beta-3 adrenergic receptor (P13945 whole entry): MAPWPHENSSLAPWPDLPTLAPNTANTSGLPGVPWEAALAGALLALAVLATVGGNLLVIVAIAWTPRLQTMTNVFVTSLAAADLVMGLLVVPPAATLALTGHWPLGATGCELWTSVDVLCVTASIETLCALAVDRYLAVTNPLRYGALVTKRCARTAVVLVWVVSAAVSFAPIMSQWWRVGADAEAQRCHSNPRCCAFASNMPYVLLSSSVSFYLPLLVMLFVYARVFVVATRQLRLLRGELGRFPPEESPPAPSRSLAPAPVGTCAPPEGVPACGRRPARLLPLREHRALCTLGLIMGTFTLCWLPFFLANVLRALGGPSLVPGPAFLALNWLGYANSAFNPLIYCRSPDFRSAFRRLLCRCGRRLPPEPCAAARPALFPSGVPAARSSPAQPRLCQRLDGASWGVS

[16] = biological target: 5-hydroxytryptamine receptor 1B (Homo sapiens, UniProt P28222); test: Binding affinity to human 5HT1B receptor
Chain of 5-hydroxytryptamine receptor 1B (P28222 whole entry): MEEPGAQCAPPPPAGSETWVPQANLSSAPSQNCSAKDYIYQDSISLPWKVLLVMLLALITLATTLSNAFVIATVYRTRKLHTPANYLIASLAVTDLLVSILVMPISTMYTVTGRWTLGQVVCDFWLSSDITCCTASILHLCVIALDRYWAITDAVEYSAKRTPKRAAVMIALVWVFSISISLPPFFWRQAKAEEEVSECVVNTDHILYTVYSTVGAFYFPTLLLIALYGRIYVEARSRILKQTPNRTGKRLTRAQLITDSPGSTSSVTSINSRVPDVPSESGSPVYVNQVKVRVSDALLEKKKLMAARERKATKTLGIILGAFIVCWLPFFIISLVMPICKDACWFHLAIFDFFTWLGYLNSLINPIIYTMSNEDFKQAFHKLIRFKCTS

Cavia porcellus [17] = test: Bronchodilatory activity in guinea pig assessed as duration of action of inhibition of histamine-induced bronchoconstriction at 10 times EC90 administered via nebulization 2 mins prior to histamine challenge; type: functional; how it was run: as §5
Cytochrome P450 3A4 = Cytochrome P450 3A4 (Homo sapiens, UniProt P08684); test: Inhibition of human CYP3A4 expressed in Escherichia coli using diethoxyfluorescein as substrate; type: ADME
Chain of Cytochrome P450 3A4 (P08684 whole entry, canonical isoform): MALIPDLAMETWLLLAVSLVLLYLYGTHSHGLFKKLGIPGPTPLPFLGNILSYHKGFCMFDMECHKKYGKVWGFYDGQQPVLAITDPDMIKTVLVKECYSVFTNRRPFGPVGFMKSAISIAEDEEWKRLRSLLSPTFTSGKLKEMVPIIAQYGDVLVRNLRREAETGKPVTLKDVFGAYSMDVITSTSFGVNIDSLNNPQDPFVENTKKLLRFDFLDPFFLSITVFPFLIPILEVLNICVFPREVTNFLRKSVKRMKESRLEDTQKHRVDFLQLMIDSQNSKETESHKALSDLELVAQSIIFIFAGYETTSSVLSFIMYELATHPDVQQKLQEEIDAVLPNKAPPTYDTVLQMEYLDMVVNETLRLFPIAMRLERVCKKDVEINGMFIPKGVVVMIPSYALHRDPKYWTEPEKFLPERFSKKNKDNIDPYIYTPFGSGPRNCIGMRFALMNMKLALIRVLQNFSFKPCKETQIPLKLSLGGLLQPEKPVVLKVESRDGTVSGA
How it was run: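 Human CYP isoforms expressed in E. coli; IC50 from n = 3. Probe substrates diethoxyfluorescein and 7-benzyloxyquinoline are stated for CYP3A4.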

Cavia porcellus [18] = test: Bronchodilatory activity in guinea pig assessed as inhibition of histamine-induced bronchoconstriction administered via nebulization 2 mins prior to histamine challenge; type: functional; how it was run: as §5
[19] = Oral bioavailability in beagle dog at 0.25 mg/kg up to 8 hrs by LC-MS/MS analysis; type: ADME, organism-based, Canis lupus familiaris; conditions: in vivo
How it was run: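 Beagle dogs dosed 0.25 mg/kg orally, with 0.05 mg/kg iv reference arm; plasma collected at various time points up to 8 h postdose.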

[20] = Oral bioavailability in Han Wistar rat at 2 mg/kg up to 7 hrs by LC-MS/MS analysis; type: ADME, organism-based; conditions: in vivo
Hepatocyte [21] = test: Drug metabolism in human hepatocytes assessed as metabolite M11 formation at 12.5 uM after 2 hrs by LC-MS/MS analysis; type: ADME, cell-based; how it was run: as §1
Liver microsome = test: Clearance in human liver microsomes; type: ADME
How it was run: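 Compound incubated with liver microsomes; in vitro metabolic clearance expressed as (mL/min)/g liver.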

[22] = Ratio of drug uptake from blood to plasma in human; type: ADME; how it was run: as §3
Hepatocyte [23] = test: Drug metabolism in human hepatocytes assessed as metabolite M1 formation at 12.5 uM after 2 hrs by LC-MS/MS analysis; type: ADME, cell-based; how it was run: as §1
[24] = Plasma clearance in Han Wistar rat at 0.25 mg/kg, iv up to 7 hrs by LC-MS/MS analysis; type: ADME, organism-based; set-up: dose 0.25 mg/kg, route intravenous; how it was run: as §4

Question: What does the source list for `CC(=O)O.O=S(=O)(c1cccc(CCCCOCCCCCCNC[C@H](O)c2ccc(O)c(CO)c2)c1)C1CCCC1`?
Answer: fraction unbound [1]: 0.03; clearance [2]: 3.7 mL/min/kg; IC50 [3]: 100 nM; Drug metabolism (Hepatocyte [4]): Active; Activity (Salmonella typhimurium): Non-toxic; Drug metabolism (Hepatocyte [5]): Active; EC50 [6]: 501 nM; blood plasma ratio [7]: 1.3; fraction unbound [8]: 0.03; half-life [9]: 30 min; Drug metabolism (Hepatocyte [10]): Active; Time (Cavia porcellus [11]): 20 h; metabolised at 2 h, 1 µM [12]: 90%; Activity (L5178Y): Non-toxic; fraction unbound [13]: 0.02; Drug metabolism (Hepatocyte [14]): Active; EC50 [15]: 794 nM; IC50 [16]: 100 nM; Time (Cavia porcellus [17]): >24 h; IC50 (Cytochrome P450 3A4): 1600 nM; EC90 (Cavia porcellus [18]): 10000 nM; bioavailability [19]: 3%; bioavailability [20]: < 2%; Drug metabolism (Hepatocyte [21]): Active; CLH (Liver microsome): 8 mL/min/g; blood plasma ratio [22]: 0.65; Drug metabolism (Hepatocyte [23]): Active; clearance [24]: 53 mL/min/kg
